# Measured values: ChEMBL document CHEMBL2157904, “Identification of a novel Smoothened antagonist that potently suppresses Hedgehog signaling” (Bioorg Med Chem, 2012)
# Active and inactive are the calls of the source. No cut-off for these calls is given here.
# Key:
# U2OS = assay: Antagonist activity at chimeric Smo 633 mutant expressed in U2OS cells coexpressing beta arrestin2-GFP assessed as inhibition of intracellular beta arrestin2-GFP aggregate formation at 5 uM after 6 hrs by confocal microscopy; type: functional, cell-based; settings: Homo sapiens
# How it was run: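 Cells exposed to compound at 5 µM for 6 hours. Confocal imaging scored loss of intracellular βarr2-GFP vesicular aggregates.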
# [1] = Antiproliferative activity against Shh-stimulated C57BL/6 mouse granule cell precursor after 48 hrs by [3H]thymidine incorporation assay; type: functional
# How it was run: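 Primary cerebellar granule cell precursors taken from 7-day postnatal C57BL/6 mice. Treated 48 h with Shh plus compound at increasing concentrations, then [3H]-thymidine added for 16 h and incorporation measured. Curve-fit IC50, mean ± SEM, n = 3.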
# [2] = molecular target: Vasopressin V2 receptor (Homo sapiens) (UniProt P30518); assay: Antagonist activity at V2R expressed in U2OS cells coexpressing beta arrestin2-GFP assessed as inhibition of D-arginine vasopressin-induced intracellular beta arrestin2-GFP aggregate formation at 5 uM preincubated for 1 hr before agonist treatment measured after 6 hrs of agonist treatment by confocal microscopy; type: functional, cell-based
# Protein smoothened = Protein smoothened (Mus musculus, UniProt P56726); assay: Antagonist activity at Smo in mouse Shh-Light 2 cells assessed as inhibition of Shh-induced Gli1-reporter activity after 2 days by dual-luciferase reporter gene method; type: functional, cell-based, Shh Light II
# How it was run: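 Shh-LIGHT2 cells (clonal NIH3T3 line with stably integrated Gli-dependent firefly luciferase and constitutive Renilla luciferase) stimulated with purified Sonic Hedgehog at 50 ng/mL, with compound at increasing concentrations. Dual-luciferase read-out. Mean ± SEM.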
# Mus musculus = assay: Inhibition of hair regrowth in eight week old C57BL/6 mouse at 0.5 mM topically administered daily on shaved and Nair depilated surface for 2 weeks; type: functional, organism-based
# How it was run: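 Female C57BL/6 mice aged eight weeks, in telogen, with dorsal skin shaved and then depilated with Nair for 2 min and rinsed. Compound at 0.5 mM in 95% acetone/5% DMSO, 30 µl applied topically to the depilated area daily for two weeks. Vehicle-treated controls. Brief 3% isoflurane anaesthesia during procedures.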
# Sequence of Vasopressin V2 receptor (Homo sapiens) (P30518 whole entry): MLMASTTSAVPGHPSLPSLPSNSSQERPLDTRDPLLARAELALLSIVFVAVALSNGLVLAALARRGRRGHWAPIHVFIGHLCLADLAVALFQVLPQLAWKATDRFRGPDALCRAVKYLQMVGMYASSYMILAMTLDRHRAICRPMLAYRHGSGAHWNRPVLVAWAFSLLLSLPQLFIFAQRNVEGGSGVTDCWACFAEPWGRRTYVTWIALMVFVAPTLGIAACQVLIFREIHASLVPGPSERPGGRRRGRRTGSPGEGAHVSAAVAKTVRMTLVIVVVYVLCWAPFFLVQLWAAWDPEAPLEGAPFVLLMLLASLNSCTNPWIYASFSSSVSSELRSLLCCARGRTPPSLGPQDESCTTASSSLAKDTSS
# Sequence of Protein smoothened (P56726 whole entry): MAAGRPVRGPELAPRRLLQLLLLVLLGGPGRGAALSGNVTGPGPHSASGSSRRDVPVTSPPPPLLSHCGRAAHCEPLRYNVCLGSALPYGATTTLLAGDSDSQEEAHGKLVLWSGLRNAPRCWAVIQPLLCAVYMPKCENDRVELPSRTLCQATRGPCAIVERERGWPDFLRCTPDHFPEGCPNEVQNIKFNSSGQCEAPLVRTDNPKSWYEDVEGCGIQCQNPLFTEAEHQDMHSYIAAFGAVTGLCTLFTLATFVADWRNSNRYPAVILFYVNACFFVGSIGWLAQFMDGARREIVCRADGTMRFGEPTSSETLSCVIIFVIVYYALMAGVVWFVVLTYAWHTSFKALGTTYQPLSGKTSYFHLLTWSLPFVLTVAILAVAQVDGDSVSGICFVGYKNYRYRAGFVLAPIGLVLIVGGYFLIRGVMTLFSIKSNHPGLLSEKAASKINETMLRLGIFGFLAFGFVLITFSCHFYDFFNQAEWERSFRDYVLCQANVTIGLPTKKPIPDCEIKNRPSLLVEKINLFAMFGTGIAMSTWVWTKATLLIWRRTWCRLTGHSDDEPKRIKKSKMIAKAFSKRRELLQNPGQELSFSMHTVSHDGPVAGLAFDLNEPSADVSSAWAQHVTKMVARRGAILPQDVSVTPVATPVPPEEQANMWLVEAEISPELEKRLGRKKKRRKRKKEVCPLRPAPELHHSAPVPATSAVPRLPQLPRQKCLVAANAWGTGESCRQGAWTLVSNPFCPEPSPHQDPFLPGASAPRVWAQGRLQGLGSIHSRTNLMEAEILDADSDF
Compound,inhibition (U2OS),IC50 [1] [nM],inhibition [2],IC50 (Protein smoothened) [nM],inhibition (Mus musculus)
CC1=C2C[C@H]3[C@@H](CC=C4C[C@@H](O)CC[C@@]43C)[C@@H]2CC[C@]12O[C@@H]1C[C@H](C)CN[C@H]1[C@H]2C [CYCLOPAMINE],Active,414,inactive,,
O=C(NC1CCN(Cc2ccc(N3CCC(NC(=O)c4cccc(-c5cccnc5)c4)CC3)nc2)CC1)c1cccc(-c2cccnc2)c1,,16.6,inactive,2.6,Active
CCN(C)Cc1ccc(N2CCC(NC(=O)c3cccc(-c4cccnc4)c3)CC2)nc1,Active,,,,
CS(=O)(=O)c1ccc(C(=O)Nc2ccc(Cl)c(-c3ccccn3)c2)c(Cl)c1 [VISMODEGIB],,16.4,,,
